For 9 compounds, Ki, Intrinsic activity and EC50 results are on record in ChEMBL document CHEMBL4477203 (J Med Chem, 2016).

One may read the Ki as the equilibrium dissociation constant of an inhibitor or competing ligand from its target. As usually defined, the EC50 is the midpoint of the concentration-response curve.

Test [1] has as its target T1, Neuropeptide Y receptor type 1 (Homo sapiens, UniProt P25929).
T1 sequence (P25929 whole entry): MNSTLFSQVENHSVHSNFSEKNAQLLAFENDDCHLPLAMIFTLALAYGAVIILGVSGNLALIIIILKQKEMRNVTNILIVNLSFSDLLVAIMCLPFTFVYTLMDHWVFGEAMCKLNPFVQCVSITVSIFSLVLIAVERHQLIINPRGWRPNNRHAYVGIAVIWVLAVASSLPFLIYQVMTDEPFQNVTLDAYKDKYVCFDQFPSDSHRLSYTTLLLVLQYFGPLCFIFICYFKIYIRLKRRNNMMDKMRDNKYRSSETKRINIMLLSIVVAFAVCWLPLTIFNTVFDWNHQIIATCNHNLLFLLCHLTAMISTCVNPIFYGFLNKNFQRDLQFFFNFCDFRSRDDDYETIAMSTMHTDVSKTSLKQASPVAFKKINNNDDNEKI
In words: Displacement of [3H]UR-MK136 from human NPY Y1 receptor expressed in human MCF7 cells by liquid scintillation counting. Format: cell-based. For orientation: In a radioligand displacement assay an active substance lowers the binding of a labelled ligand.

In test [2] the target is T2, Neuropeptide Y receptor type 4 (Homo sapiens, UniProt P50391). In words: Intrinsic activity at human NPY Y4 receptor expressed in HEK293 cells co-expressing CRE-Luc gene assessed as inhibition of forskolin stimulated luciferase activity after 4.5 hrs by luminescence assay relative to pancreatic polypeptide. Format: functional, cell-based. An outline of the steps:
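HEK293 cells stably co-transfected with a CRE-controlled firefly luciferase reporter and hY4R, tested in phenol-red-free DMEM, pH 7.4. […] The maximal inhibition by PP was set to 0% activity (α = 1.0). Data are means ± SEM of at least 3 experiments in triplicate.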

Test [3] has as its target T2, Neuropeptide Y receptor type 4. In words: Intrinsic activity at human NPY Y4 receptor expressed in CHO cells co-expressing Gqi5-mtAEQ assessed as induction of calcium mobilization by aequorin luminescence assay relative to pancreatic polypeptide. Format: functional, cell-based. Put shortly: (§1)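 Luminescence was integrated as area under the curve and normalized to the response to 1 µM PP. Data are means ± SEM of at least 3 independent experiments, each run in triplicate.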

Test [4] shares this target. In words: Displacement of [3H](2R,7R)-10 from human NPY Y4 receptor expressed in CHO cells co-expressing Gqi5-mtAEQ after 90 mins in presence of sodium-free HEPES buffer by liquid scintillation counting. Format: cell-based.
Test [5] has the same target. Put plainly: Agonist activity at human NPY Y4 receptor expressed in HEK293 cells co-expressing CRE-Luc gene assessed as inhibition of forskolin stimulated luciferase activity after 4.5 hrs by luminescence assay. In kind it is functional, cell-based. Put shortly:
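HEK293 cells stably co-transfected with a CRE-controlled firefly luciferase reporter and hY4R, tested in phenol-red-free DMEM, pH 7.4. The maximal inhibition by PP was set to 0% activity (α = 1.0). Data are means ± SEM of at least 3 experiments in triplicate.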

Test [6] addresses T3, Neuropeptide Y receptor type 2 (Homo sapiens, UniProt P49146).
T3 sequence (P49146 whole entry): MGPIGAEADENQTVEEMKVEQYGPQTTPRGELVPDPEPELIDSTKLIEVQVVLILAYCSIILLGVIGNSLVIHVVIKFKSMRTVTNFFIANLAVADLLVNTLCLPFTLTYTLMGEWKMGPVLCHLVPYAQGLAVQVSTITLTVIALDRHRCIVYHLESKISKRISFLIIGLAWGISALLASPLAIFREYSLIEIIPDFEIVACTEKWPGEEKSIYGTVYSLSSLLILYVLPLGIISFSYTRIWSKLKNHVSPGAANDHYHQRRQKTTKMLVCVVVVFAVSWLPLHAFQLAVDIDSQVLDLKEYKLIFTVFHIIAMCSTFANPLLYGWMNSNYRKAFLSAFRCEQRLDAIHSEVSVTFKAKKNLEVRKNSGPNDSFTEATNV
In words: Displacement of [3H]propionyl-pNPY from human NPY Y2 receptor expressed in CHO cells co-expressing Gqi5-mtAEQ after 90 mins by liquid scintillation counting. In kind it is cell-based. Put shortly:
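Adherent CHO-hY2R-Gqi5-mtAEQ cells in buffer I with 1% BSA and 0.1 mg/mL bacitracin at 22 °C. […] Incubation was 90 min, followed by two ice-cold washes, lysis and scintillation counting.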

Test [7] has as its target T4, Neuropeptide Y receptor type 5 (Homo sapiens, UniProt Q15761).
T4 sequence (Q15761 whole entry): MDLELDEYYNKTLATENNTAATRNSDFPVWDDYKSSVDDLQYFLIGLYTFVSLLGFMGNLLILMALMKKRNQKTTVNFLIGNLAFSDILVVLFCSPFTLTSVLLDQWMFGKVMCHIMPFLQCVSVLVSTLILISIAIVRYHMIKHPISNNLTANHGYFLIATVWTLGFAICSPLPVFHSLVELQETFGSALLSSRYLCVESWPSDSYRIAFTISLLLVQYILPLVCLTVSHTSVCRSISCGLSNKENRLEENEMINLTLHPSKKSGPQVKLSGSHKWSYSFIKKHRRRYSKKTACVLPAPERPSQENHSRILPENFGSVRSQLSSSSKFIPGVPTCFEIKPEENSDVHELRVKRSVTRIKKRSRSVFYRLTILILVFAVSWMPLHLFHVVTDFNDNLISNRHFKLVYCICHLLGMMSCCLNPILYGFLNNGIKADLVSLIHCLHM
Put plainly: Displacement of [3H]propionyl-pNPY from human NPY Y5 receptor expressed in human HEC1b cells after 120 mins by liquid scintillation counting. In kind it is cell-based. An outline of the steps: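 Adherent HEC-1B-hY5 cells in buffer II with 1% BSA and 0.1 mg/mL bacitracin at 22 °C. […] Incubation was 120 min, followed by ice-cold washes, lysis and scintillation counting.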

The target in test [8] is T2, Neuropeptide Y receptor type 4. Put plainly: Agonist activity at human NPY Y4 receptor expressed in CHO cells co-expressing Gqi5-mtAEQ assessed as induction of calcium mobilization by aequorin luminescence assay. In kind it is functional, cell-based. Put shortly: as §1
Test [9] has the same target. Put plainly: Displacement of [3H](2R,7R)-10 from human NPY Y4 receptor expressed in CHO cells co-expressing Gqi5-mtAEQ after 90 mins in presence of L-15 medium by liquid scintillation counting. Format: cell-based.

Numbered stars: 1 amine (or outer) side, 2 acyl side, 3 side chain; on linkers, the order of the positions; unused ones are H or OH. Bridge positions count the residues as written; N and C are the ends. Peptide text beside a SMILES is read from it. I, II: the chains in the order shown. Suberoyl = O=C(CCCCCCC(=O)[*:2])[*:1]

T2 sequence (P50391 whole entry): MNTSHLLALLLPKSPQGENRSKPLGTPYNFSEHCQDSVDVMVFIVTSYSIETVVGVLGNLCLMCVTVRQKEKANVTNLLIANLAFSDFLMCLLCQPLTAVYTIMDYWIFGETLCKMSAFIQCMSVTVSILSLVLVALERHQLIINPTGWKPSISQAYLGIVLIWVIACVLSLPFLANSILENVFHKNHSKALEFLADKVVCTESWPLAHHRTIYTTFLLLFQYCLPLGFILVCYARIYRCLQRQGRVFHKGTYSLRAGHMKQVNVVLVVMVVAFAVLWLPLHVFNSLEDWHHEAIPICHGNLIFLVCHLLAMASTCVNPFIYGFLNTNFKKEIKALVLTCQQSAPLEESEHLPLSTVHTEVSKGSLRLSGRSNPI

Consider `CC(C)C[C@H](NC(=O)[C@H](CCCNC(=N)N)NC(=O)[C@H](Cc1ccc(O)cc1)NC(=O)CCCCCCC(=O)N[C@@H](Cc1ccc(O)cc1)C(=O)N[C@@H](CCCNC(=N)N)C(=O)N[C@@H](CC(C)C)C(=O)N[C@@H](CCCNC(=N)N)C(=O)N[C@@H](Cc1ccc(O)cc1)C(N)=O)C(=O)N[C@@H](CCCNC(=N)N)C(=O)N[C@@H](Cc1ccc(O)cc1)C(N)=O` (I: YRLRY-NH2 / II: YRLRY-NH2; linker I:N-II:N via Suberoyl), for which the inhibitory constant (Ki) in test [1] was 0.72 µM; in test [4] it was 0.0035 µM; in [6] it was 1.7 µM; in [7] it was 0.28 µM. In addition, the Intrinsic activity in test [2] was determined as 0.93; in test [3], 0.73. Moreover, the concentration giving a half-maximal response (EC50) came to 0.086 µM in [5] and 0.049 µM in test [8].

For `CC(C)C[C@H](NC(=O)[C@H](C)NC(=O)[C@H](Cc1ccc(O)cc1)NC(=O)CCCCCCC(=O)N[C@@H](Cc1ccc(O)cc1)C(=O)N[C@@H](CCCNC(=N)N)C(=O)N[C@@H](CC(C)C)C(=O)N[C@@H](CCCNC(=N)N)C(=O)N[C@@H](Cc1ccc(O)cc1)C(N)=O)C(=O)N[C@@H](CCCNC(=N)N)C(=O)N[C@@H](Cc1ccc(O)cc1)C(N)=O` (I: YALRY-NH2 / II: YRLRY-NH2; linker I:N-II:N via Suberoyl), the inhibitory constant (Ki) in test [1] is 1.4 µM; in test [4], 0.012 µM; in [6], over 3 µM; in test [7] it was 0.22 µM. The Intrinsic activity in test [2] was determined as 0.98; in test [3], 0.85. Further, the results for the concentration for a half-maximal effect (EC50) in [5] and in [8] were 0.16 µM and 0.29 µM, respectively.

In the case of `CC(C)C[C@H](NC(=O)[C@H](C)NC(=O)[C@H](Cc1ccc(O)cc1)NC(=O)CCCCCCC(=O)N[C@@H](Cc1ccc(O)cc1)C(=O)N[C@@H](C)C(=O)N[C@@H](CC(C)C)C(=O)N[C@@H](CCCNC(=N)N)C(=O)N[C@@H](Cc1ccc(O)cc1)C(N)=O)C(=O)N[C@@H](CCCNC(=N)N)C(=O)N[C@@H](Cc1ccc(O)cc1)C(N)=O` (I: YALRY-NH2 / II: YALRY-NH2; linker I:N-II:N via Suberoyl), the Ki in test [1] is over 3 µM; in test [4] it was over 3 µM; in [6] it was over 10 µM; in test [7], 0.55 µM. Further, the EC50 in test [5] and in [8] was over 3 µM throughout.

Regarding `CC(C)C[C@H](NC(=O)[C@H](CCCNC(=N)N)NC(=O)[C@H](Cc1ccc(O)cc1)NC(=O)[C@@H](N)CCCC[C@H](N)C(=O)N[C@@H](Cc1ccc(O)cc1)C(=O)N[C@@H](CCCNC(=N)N)C(=O)N[C@@H](CC(C)C)C(=O)N[C@@H](CCCNC(=N)N)C(=O)N[C@@H](Cc1ccc(O)cc1)C(N)=O)C(=O)N[C@@H](CCCNC(=N)N)C(=O)N[C@@H](Cc1ccc(O)cc1)C(N)=O`, the Ki was determined as 0.017 µM in [9]; 0.93 µM in [1]; 0.0023 µM in test [4]; 0.95 µM in test [6]; 2.1 µM in test [7]. For the same compound, the figures for the Intrinsic activity in test [2] and in [3] were 1.07 and 0.78, respectively. Further, the half-maximal effective concentration (EC50) in [5] came out at 0.019 µM; in [8], 0.018 µM.

For the compound `CC(C)C[C@H](NC(=O)[C@H](CCCNC(=N)N)NC(=O)[C@H](Cc1ccc(O)cc1)NC(=O)CCCCCCC(=O)N[C@@H](Cc1ccc(O)cc1)C(=O)N[C@@H](CCCNC(=N)N)C(=O)N[C@@H](CC(C)C)C(=O)N[C@@H](C)C(=O)N[C@@H](Cc1ccc(O)cc1)C(N)=O)C(=O)N[C@@H](C)C(=O)N[C@@H](Cc1ccc(O)cc1)C(N)=O` (I: YRLAY-NH2 / II: YRLAY-NH2; linker I:N-II:N via Suberoyl), the Ki in test [1] is over 10 µM; in [4] it was over 3 µM; in test [6], over 10 µM; in test [7], over 10 µM. In addition, the concentration giving a half-maximal response (EC50) in test [5] is over 3 µM.

For `CC[C@H](C)[C@H](N)C(=O)N[C@H]1CCC(=O)NC[C@@H](C(=O)N[C@@H](Cc2ccc(O)cc2)C(=O)N[C@@H](CCCN=C(N)N)C(=O)N[C@@H](CC(C)C)C(=O)N[C@@H](CCCN=C(N)N)C(=O)N[C@@H](Cc2ccc(O)cc2)C(N)=O)NC(=O)[C@@H]2CCCN2C(=O)[C@H](NC(=O)[C@@H](N)[C@@H](C)CC)CCC(=O)NC[C@H](C(=O)N[C@@H](Cc2ccc(O)cc2)C(=O)N[C@@H](CCCN=C(N)N)C(=O)N[C@@H](CC(C)C)C(=O)N[C@@H](CCCN=C(N)N)C(=O)N[C@@H](Cc2ccc(O)cc2)C(N)=O)NC(=O)[C@@H]2CCCN2C1=O`, the Intrinsic activity in test [2] was 1.01; in test [3], 0.62.

`CCC(=O)N[C@H](CCCC[C@@H](N)C(=O)N[C@H](Cc1ccc(O)cc1)C(=O)N[C@H](CCCNC(=N)N)C(=O)N[C@H](CC(C)C)C(=O)N[C@H](CCCNC(=N)N)C(=O)N[C@H](Cc1ccc(O)cc1)C(N)=O)C(=O)N[C@@H](Cc1ccc(O)cc1)C(=O)N[C@@H](CCCNC(=N)N)C(=O)N[C@@H](CC(C)C)C(=O)N[C@@H](CCCNC(=N)N)C(=O)N[C@@H](Cc1ccc(O)cc1)C(N)=O`: the Ki in test [1] (mcf7) was determined as 0.29 µM; in [4] (cho), 0.0028 µM; in test [6] (cho), 0.75 µM; in [7], 0.4 µM. The Intrinsic activity came out at 0.98 in test [2] and 0.7 in test [3]. Also, the EC50 in test [5] (hek293) was 0.027 µM; in [8] (cho), 0.059 µM.

For the compound `CC(C)C[C@H](NC(=O)[C@H](CCCNC(=N)N)NC(=O)[C@H](Cc1ccc(O)cc1)NC(=O)C(N)CCCCC(N)C(=O)N[C@@H](Cc1ccc(O)cc1)C(=O)N[C@@H](CCCNC(=N)N)C(=O)N[C@@H](CC(C)C)C(=O)N[C@@H](CCCNC(=N)N)C(=O)N[C@@H](Cc1ccc(O)cc1)C(N)=O)C(=O)N[C@@H](CCCNC(=N)N)C(=O)N[C@@H](Cc1ccc(O)cc1)C(N)=O` (stereo not given in full), the Ki in [4] is 0.00106 µM.

Turning to `CC(C)C[C@H](NC(=O)[C@H](CCCNC(=N)N)NC(=O)[C@H](Cc1ccc(O)cc1)NC(=O)CCCCCCC(=O)N[C@@H](Cc1ccc(O)cc1)C(=O)N[C@@H](CCCNC(=N)N)C(=O)N[C@@H](CC(C)C)C(=O)N[C@@H](CCCNC(=N)N)C(=O)N[C@@H](Cc1ccc(O)cc1)C(N)=O)C(=O)N[C@@H](C)C(=O)N[C@@H](Cc1ccc(O)cc1)C(N)=O` (I: YRLAY-NH2 / II: YRLRY-NH2; linker I:N-II:N via Suberoyl), the Ki in test [1] was 1.6 µM; in [4], 0.011 µM; in [6] it was over 3 µM; in test [7], 0.46 µM. Besides, the Intrinsic activity in test [2] was found to be 0.99; in [3], 0.85. The EC50 in test [5] is 0.15 µM; in [8], 0.31 µM.
